Laboratory results published in ChEMBL document CHEMBL1125769 (J Med Chem, 1991).
“And” between values parts separate entries of the source, which are not always exact repeats. Equal values may be shown once. Square brackets hold non-standard residues; d marks the D form. Peptide text beside a SMILES is read from it. NMeA = CN[C@@H](C)C(=O)O; Ac5c = NC1(C(=O)O)CCCC1; Aib = CC(C)(N)C(=O)O; Sar = CNCC(=O)O

Columns and labels:
Angiotensin II receptor = biological target: T1, Angiotensin II receptor (Rattus norvegicus, UniProt P29089+P25095+P35351); test: In vitro antagonist activity (ANG II like) expressed as percent activity relative to ANG II in rabbit aorta strip assay.; type: functional, tissue-based
T1 sequence (P29089 whole entry): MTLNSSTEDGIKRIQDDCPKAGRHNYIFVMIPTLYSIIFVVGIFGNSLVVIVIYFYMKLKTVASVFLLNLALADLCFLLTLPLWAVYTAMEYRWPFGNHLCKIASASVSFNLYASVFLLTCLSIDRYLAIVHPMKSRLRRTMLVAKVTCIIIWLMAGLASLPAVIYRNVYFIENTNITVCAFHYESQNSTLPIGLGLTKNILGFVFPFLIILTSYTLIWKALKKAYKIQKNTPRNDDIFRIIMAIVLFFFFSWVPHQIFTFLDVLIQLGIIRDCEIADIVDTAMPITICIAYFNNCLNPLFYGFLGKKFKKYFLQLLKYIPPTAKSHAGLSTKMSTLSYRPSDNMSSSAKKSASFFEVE
T1 sequence (P25095 whole entry): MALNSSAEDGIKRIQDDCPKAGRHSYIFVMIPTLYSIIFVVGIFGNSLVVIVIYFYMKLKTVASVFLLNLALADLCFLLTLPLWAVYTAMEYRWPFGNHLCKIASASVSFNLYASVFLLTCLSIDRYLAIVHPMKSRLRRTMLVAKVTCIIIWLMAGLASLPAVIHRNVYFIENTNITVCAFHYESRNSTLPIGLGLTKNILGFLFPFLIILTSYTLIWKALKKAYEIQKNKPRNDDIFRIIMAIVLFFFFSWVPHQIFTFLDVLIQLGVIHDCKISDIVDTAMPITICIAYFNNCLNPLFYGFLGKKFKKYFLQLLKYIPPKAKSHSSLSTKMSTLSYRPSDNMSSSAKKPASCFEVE
T1 sequence (P35351 whole entry): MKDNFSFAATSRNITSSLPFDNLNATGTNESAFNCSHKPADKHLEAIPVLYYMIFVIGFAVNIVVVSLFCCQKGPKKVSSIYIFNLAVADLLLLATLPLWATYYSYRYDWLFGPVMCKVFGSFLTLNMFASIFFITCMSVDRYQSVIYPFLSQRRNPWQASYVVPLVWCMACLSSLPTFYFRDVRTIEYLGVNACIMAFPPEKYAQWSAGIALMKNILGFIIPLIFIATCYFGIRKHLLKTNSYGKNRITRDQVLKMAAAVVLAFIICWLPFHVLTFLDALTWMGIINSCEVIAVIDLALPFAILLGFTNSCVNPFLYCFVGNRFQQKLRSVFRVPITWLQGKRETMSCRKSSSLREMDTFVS

[1] = biological target: T2, Angiotensin II receptor (Rattus norvegicus) (UniProt P29089+P25095+P35351); test: In vitro agonist activity relative to angiotensin II measured in rabbit aorta strip assay.; type: functional, tissue-based
[2] = biological target: T2, Angiotensin II receptor (Rattus norvegicus); test: In vivo agonist activity expressed as percent activity relative to angiotensin II in rat blood pressure assay.; type: functional, organism-based
Summary of the method: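 Rat blood pressure (pressor) assay in vivo, after Regoli et al.; ANG II-like activity given as percent activity relative to ANG II; n = 5.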

[3] = biological target: T2, Angiotensin II receptor (Rattus norvegicus); test: In vivo antagonist activity (ANG II like) expressed by blood pressure increase (mHg) produced by […] iv injection of compound in rats; type: functional, organism-based
Summary of the method: (§1)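 Rat blood pressure assay after Regoli et al.; residual ANG II-like activity read as mmHg rise in blood pressure following a one microgram intravenous bolus of compound; n = 5.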

Rattus norvegicus [4] = test: in vivo antagonist activity (ANG II like) is expressed by blood pressure increase (mHg) produced by […] iv injection of compound in rats; type: functional; summary of the method: as §1
Rattus norvegicus [5] = organism: Rattus norvegicus; test: In vitro antagonist activity expressed as pA2 was measured in rat uterus
Oryctolagus cuniculus = organism: Oryctolagus cuniculus; test: In vitro agonist activity expressed as percent activity relative to ANG II was measured in rabbit aorta strip assay; type: functional
Rattus norvegicus [6] = test: In vivo antagonist activity (ANG II like) expressed as blood pressure increase […] produced by […] iv injection of compound in rats; type: functional; summary of the method: as §1

Row | Structure (SMILES) | pA2 (Angiotensin II receptor) | Activity [1] | Activity [2] | ID50 (ng min-1 rat-1) [3] | other results
1 | CC[C@@H](C)[C@@H](NC(=O)[C@H](Cc1ccc(O)cc1)NC(=O)[C@H](C)N(C)C(=O)[C@H](CCCN=C(N)N)NC(=O)CNC)C(=O)N[C@@H](Cc1c[nH]cn1)C(=O)N1CCC[C@H]1C(=O)NC(Cc1ccccc1)C(=O)O (stereo in doubt) | < 6 | 0% | 10% | 100 | 
2 | CC(C)[C@H](NC(=O)[C@H](Cc1ccc(O)cc1)NC(=O)C1(NC(=O)[C@H](CCCN=C(N)N)NC(=O)[C@@H](N)CC(=O)O)CCCC1)C(=O)N[C@@H](Cc1c[nH]cn1)C(=O)NC1(C(=O)N[C@@H](Cc2ccccc2)C(=O)O)CCCC1 (H-DR[Ac5c]YVH[Ac5c]F-OH) |  |  | 1.5% |  | 
3 | CC[C@H](C)[C@H](NC(=O)[C@H](Cc1ccc(O)cc1)NC(=O)[C@@H](NC(=O)[C@H](CCCN=C(N)N)NC(=O)CNC)C(C)C)C(=O)N[C@@H](Cc1c[nH]cn1)C(=O)N1CCC[C@H]1C(=O)N[C@@H](Cc1ccccc1)C(=O)O |  | 180% | 125% |  | 
4 | CC[C@H](C)[C@H](NC(=O)[C@@H]1CSCN1C(=O)[C@H](Cc1c[nH]cn1)NC(=O)[C@@H](NC(=O)[C@H](Cc1ccc(O)cc1)NC(=O)[C@@H](NC(=O)[C@H](CCCN=C(N)N)NC(=O)CNC)C(C)C)[C@@H](C)CC)C(=O)O |  |  |  |  | ID50 (Rattus norvegicus [4]): 12.5 ng min-1 rat-1; pA2 (Rattus norvegicus [5]): 7.2
5 | CC(C)[C@H](NC(=O)[C@H](Cc1ccc(O)cc1)NC(=O)C1(NC(=O)[C@H](CCCN=C(N)N)NC(=O)[C@@H](N)CC(=O)O)CCCC1)C(=O)N[C@@H](Cc1c[nH]cn1)C(=O)NC(C)(C)C(=O)N[C@@H](Cc1ccccc1)C(=O)O (H-DR[Ac5c]YVH[Aib]F-OH) |  |  | 1% |  | 
6 | CC[C@H](C)[C@H](NC(=O)[C@H](Cc1ccc(O)cc1)NC(=O)C(C)(C)NC(=O)[C@H](CCCN=C(N)N)NC(=O)[C@@H](N)CC(=O)O)C(=O)N[C@@H](Cc1c[nH]cn1)C(=O)N1CCC[C@H]1C(=O)N[C@@H](Cc1ccccc1)C(=O)O (H-DR[Aib]YIHPF-OH) |  |  | 1% |  | 
7 | CC[C@H](C)[C@H](NC(=O)[C@H](Cc1ccc(O)cc1)NC(=O)[C@H](C)NC(=O)[C@H](CCCN=C(N)N)NC(=O)[C@@H](N)CC(=O)O)C(=O)N[C@@H](Cc1c[nH]cn1)C(=O)N1CCC[C@H]1C(=O)N[C@@H](Cc1ccccc1)C(=O)O (H-DRAYIHPF-OH) |  |  | 80.5% |  | 
8 | CC[C@H](C)[C@H](NC(=O)[C@H](Cc1ccc(O)cc1)NC(=O)C1(NC(=O)[C@H](CCCN=C(N)N)NC(=O)[C@@H](N)CC(=O)O)CCCC1)C(=O)N[C@@H](Cc1c[nH]cn1)C(=O)N1CCC[C@H]1C(=O)N[C@@H](Cc1ccccc1)C(=O)O (H-DR[Ac5c]YIHPF-OH) |  |  | 2% |  | 
9 | CC(C)[C@H](NC(=O)[C@H](Cc1ccc(O)cc1)NC(=O)C1(NC(=O)[C@H](CCCN=C(N)N)NC(=O)[C@@H](N)CC(=O)O)CCCC1)C(=O)N[C@@H](Cc1c[nH]cn1)C(=O)N(C)[C@@H](C)C(=O)N[C@@H](Cc1ccccc1)C(=O)O (H-DR[Ac5c]YVH[NMeA]F-OH) |  |  | 22% |  | 
10 | CC[C@H](C)[C@H](NC(=O)[C@H](Cc1ccc(O)cc1)NC(=O)[C@@H](NC(=O)[C@H](CCCN=C(N)N)NC(=O)CNC)C(C)C)C(=O)N[C@@H](Cc1c[nH]cn1)C(=O)N1CCC[C@H]1C(=O)N[C@@H](C)C(=O)O |  | 0.5% | 15.1% and 10% |  | Activity (Oryctolagus cuniculus): 0%; ID50 (Rattus norvegicus [6]): 7.92 ng min-1 rat-1 and 15 ng min-1 rat-1
11 | CNCC(=O)N[C@@H](CCCN=C(N)N)C(=O)N[C@H](C(=O)N[C@@H](Cc1ccc(O)cc1)C(=O)N1CSC(C)(C)[C@@H]1C(=O)N[C@@H](Cc1c[nH]cn1)C(=O)N1CCC[C@H]1C(=O)N[C@@H](Cc1ccccc1)C(=O)O)C(C)C |  | 250% | 100% |  | 
12 | CC[C@H](C)[C@H](NC(=O)[C@H](Cc1ccc(O)cc1)NC(=O)[C@@H]1CCCN1C(=O)[C@H](CCCN=C(N)N)NC(=O)[C@@H](N)CC(=O)O)C(=O)N[C@@H](Cc1c[nH]cn1)C(=O)N1CCC[C@H]1C(=O)N[C@@H](Cc1ccccc1)C(=O)O (H-DRPYIHPF-OH) |  |  | 53% |  | 
13 | CC[C@H](C)[C@H](NC(=O)[C@@H]1CCCN1C(=O)[C@H](Cc1c[nH]cn1)NC(=O)[C@@H](NC(=O)[C@H](Cc1ccc(O)cc1)NC(=O)[C@H](C)N(C)C(=O)[C@H](CCCN=C(N)N)NC(=O)CNC)[C@@H](C)CC)C(=O)O (H-[Sar]R[NMeA]YIHPI-OH) | 8.9 | 0% |  | 25 | 
14 | CC[C@H](C)[C@H](NC(=O)[C@@H]1CCCN1C(=O)[C@H](Cc1c[nH]cn1)NC(=O)[C@@H](NC(=O)[C@H](Cc1ccc(O)cc1)NC(=O)[C@H](C)NC(=O)[C@H](CCCN=C(N)N)NC(=O)CNC)[C@@H](C)CC)C(=O)O (H-[Sar]RAYIHPI-OH) | 8.3 | 0% | 7.5% | 25 | 
15 | CC[C@H](C)[C@H](NC(=O)[C@@H]1CCCN1C(=O)[C@H](Cc1c[nH]cn1)NC(=O)[C@@H](NC(=O)[C@H](Cc1ccc(O)cc1)NC(=O)C(C)(C)NC(=O)[C@H](CCCN=C(N)N)NC(=O)CNC)[C@@H](C)CC)C(=O)O (H-[Sar]R[Aib]YIHPI-OH) | 7 | 0% | 3% | 50 | 
16 | CC[C@H](C)[C@H](NC(=O)[C@@H]1CCCN1C(=O)[C@H](Cc1c[nH]cn1)NC(=O)[C@H](C)NC(=O)[C@H](Cc1ccc(O)cc1)NC(=O)[C@@H](NC(=O)[C@H](CCCN=C(N)N)NC(=O)CNC)C(C)C)C(=O)O (H-[Sar]RVYAHPI-OH) | 7.5 | 0% |  | 50 | 
